# Results from different studies.
# Protocols differ between the studies behind these lines.
# Target: NUAK family SNF1-like kinase 1 (NUAK1, Homo sapiens, UniProt O60285)
# Residues used in one study (O60285 1-661): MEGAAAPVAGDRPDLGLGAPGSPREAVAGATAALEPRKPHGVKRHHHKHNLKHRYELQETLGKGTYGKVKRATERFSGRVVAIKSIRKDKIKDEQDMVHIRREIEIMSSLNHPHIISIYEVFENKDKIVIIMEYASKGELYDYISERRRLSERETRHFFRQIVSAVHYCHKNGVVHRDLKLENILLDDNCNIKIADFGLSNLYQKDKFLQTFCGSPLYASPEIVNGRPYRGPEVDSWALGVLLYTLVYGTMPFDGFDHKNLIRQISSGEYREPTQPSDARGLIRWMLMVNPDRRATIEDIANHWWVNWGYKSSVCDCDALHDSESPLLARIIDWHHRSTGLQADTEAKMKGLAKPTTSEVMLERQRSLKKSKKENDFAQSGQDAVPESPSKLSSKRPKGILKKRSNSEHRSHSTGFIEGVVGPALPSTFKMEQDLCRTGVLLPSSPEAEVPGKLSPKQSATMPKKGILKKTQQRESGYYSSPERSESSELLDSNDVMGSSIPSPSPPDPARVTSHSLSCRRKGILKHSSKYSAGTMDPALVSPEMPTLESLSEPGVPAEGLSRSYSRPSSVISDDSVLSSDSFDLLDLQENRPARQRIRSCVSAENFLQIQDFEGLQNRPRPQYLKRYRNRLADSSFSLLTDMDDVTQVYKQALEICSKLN
Compound,observed,mode,method,tested at,quantity,result
Cc1nn(CC(F)(F)F)cc1Nc1ncc(Br)c(NCCCNC(=O)C2CCC2)n1,enzyme activity,inhibitor,radiometric,1 µM,remaining activity,22%
CN(C)C(=O)Cn1cc(-c2nc(C3(c4ccc(-c5cnc(N)nc5)cc4)CC3)no2)cn1,cell-free assay,,competition with immobilised ligand,1 µM,remaining binding,82%
O=C1Nc2ccc(Cl)cc2C1=Cc1cc(Cl)c(O)c(Cl)c1,cell-free assay,,,0.5 µM,remaining signal,72.5%
Cc1ccc(Nc2nccc(N(C)c3ccc4c(C)n(C)nc4c3)n2)cc1S(N)(=O)=O,enzyme activity,inhibitor,,0.3 µM,inhibition,14%
O=C(NCCCNc1nc(Nc2cccc(NC(=O)N3CCCC3)c2)ncc1Br)C1CCC1,enzyme activity,inhibitor,radiometric,1 µM,remaining activity,0%
CN(c1nccc(-c2cnn3ncccc23)n1)C1CC1,cell-free assay,,,1 µM,remaining signal,93%
O=C(NCCCNc1nc(Nc2cccc(NC(=O)N3CCCC3)c2)ncc1I)c1cccs1,enzyme activity,inhibitor,radiometric,1 µM,remaining activity,2%
CNC(=O)c1cc(Oc2ccc(NC(=O)Nc3ccc(Cl)c(C(F)(F)F)c3)cc2)ccn1,enzyme activity,inhibitor,,10 µM,inhibition,2%
COc1ccc2c(c1)O[C@@H](c1ccc(OC)c(OC)c1)C[C@H]2NC(=O)C1(c2ccc3c(c2)OC(F)(F)O3)CC1,cell-free assay,,competition with immobilised ligand,1 µM,remaining binding,86%
CCN(CC)CCNC(=O)c1c(C)[nH]c(/C=C2\C(=O)Nc3ccc(F)cc32)c1C,cell-free assay,,,0.5 µM,remaining signal,2.75%
NS(=O)(=O)c1ccc(CNc2ccnc(Nc3cccc(NC(=O)N4CCCC4)c3)n2)cc1,enzyme activity,inhibitor,radiometric,1 µM,remaining activity,78%
CC(=O)Nc1c(C(C)=O)c(=O)n(C)c2nc(-c3ccc(Cl)cc3Cl)c(-c3ccc(Cl)cc3)cc12,cell-free assay,,competition with immobilised ligand,1 µM,remaining binding,100%
FC(F)c1nc2ccccc2n1-c1nc(N2CCOCC2)nc(N2CCOCC2)n1,enzyme activity,inhibitor,,10 µM,remaining activity,90%
CO[C@@H](C)c1c(Nc2ccc([C@H](N(C)C(=O)C3CCS(=O)(=O)CC3)C(F)(F)F)cc2)cnc2cc(Cl)nn12,cell-free assay,,competition with immobilised ligand,1 µM,remaining binding,98%
c1cc(CN2CCOCC2)cc(Nc2ncc(C3CC3)c(NCCc3c[nH]cn3)n2)c1,enzyme activity,inhibitor,radiometric,1 µM,remaining activity,6%
CC/C(=N\NC(=O)NCc1cccc(O)c1)c1ccc(O)c(C)c1O,enzyme activity,inhibitor,,0.1 µM,inhibition,-2.5%
CCCS(=O)(=O)Nc1ccc(F)c(C(=O)c2c[nH]c3ncc(-c4ccc(Cl)cc4)cc23)c1F,enzyme activity,inhibitor,,1 µM,inhibition,< 20%
CNCc1ccccc1-c1csc([C@@H](C)Nc2nc(C)nc3cc(OC)c(OC)cc23)c1,cell-free assay,,competition with immobilised ligand,1 µM,remaining binding,97%
N#CCCc1ccc2c(c1)-c1[nH]c3ccc([N+](=O)[O-])cc3c1CC(=O)N2,cell-free assay,,,0.5 µM,remaining signal,14.1%
O=C(NCCCNc1nc(Nc2cccc(CN3CCOCC3)c2)ncc1C1CC1)C1CCC1,enzyme activity,inhibitor,radiometric,1 µM,remaining activity,31%
O=C(Nc1ccc(Oc2ccc(F)cc2)cc1)N1CCc2ncccc2[C@H]1c1ccc(F)cc1,cell-free assay,,competition with immobilised ligand,1 µM,remaining binding,92%
CN(C)C1CCN(CC#Cc2nn(C3CCCC3)c3nc(NCc4ccccc4)ncc23)C1 (centres unmarked),enzyme activity,inhibitor,FRET,1 µM,inhibition,10%
CO[C@H]1CC[C@H](CNc2ccc(S(=O)(=O)NC(=O)c3ccc(N4CCN(CC5=C(c6ccc(Cl)cc6)CC(C)(C)CC5)CC4)cc3Oc3cnc4[nH]ccc4c3)cc2[N+](=O)[O-])CC1,cell-free assay,,competition with immobilised ligand,1 µM,remaining binding,100%
NS(=O)(=O)c1ccc(CNc2nc(Nc3cccc(CN4CCOCC4)c3)ncc2Br)cc1,enzyme activity,inhibitor,radiometric,1 µM,remaining activity,23%
CCc1ccccc1C(=O)Nc1n[nH]c2c(C)c(F)c(C3C(C#N)=C(C)N(C)C(C)=C3C#N)cc12,cell-free assay,,competition with immobilised ligand,1 µM,remaining binding,33%
NS(=O)(=O)c1ccc(CNc2ccnc(Nc3cccc(CN4CCOCC4)c3)n2)cc1,enzyme activity,inhibitor,radiometric,1 µM,remaining activity,79%
